# Most compounds without a hit are left out; they make up all but 3.7% or so of the library.
# KCNQ1 inh = human KCNQ1 channel inhibition | P51787 | CHO-K1 KCNQ1, FluxOR thallium flux fluorescence; active compounds read high | B-score at 10 µM | 1.3% of 310,000 active | AID 2642;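 active means compounds whose thallium flux B-score, printed positive for inhibition, exceeds three library SD while starting fluorescence stays within three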;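 further: channel opened by potassium depolarization with thallium stimulus after 20 min compound exposure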
# KCNK9 inh = blocks the human KCNK9 two-pore domain potassium channel; AID 488922; 1.2% of 310,000 active; HEK293 KCNK9, FluxOR thallium flux fluorescence; active compounds read low; B-score at 10 µM; Q9NPC2;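 active means ratio B-score over 3 SD below the library mean, with starting fluorescence within 5 SD of its mean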;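 further: negative B-score means less thallium flux so channel inhibition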
# KCNQ1 act = human KCNQ1 channel potentiation or activation. CHO-K1 KCNQ1, thallium flux FluxOR fluorescence; active compounds read high. B-score at 10 µM. P51787. 0.35% of 310,000 active;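 active means fluorescence ratio B-score, a plate-corrected score, at least three library SD, with initial intensity B-score within 5 SD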
#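 assay system = CHO-K1 cells stably expressing KCNQ1 | medium = assay buffer, equal DMSO in all wells | timing = 37 °C overnight plating, 90-min dark dye load, 20-min compound pretreatment | measured by = kinetic FluxOR thallium fluorescence, 10-s 1-Hz baseline, 110-s post-stimulus read | measure = fluorescence change relative to baseline, converted to B score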
# hERG protect = hERG (human) protection from proarrhythmic block; Q12809; CHO-hERG, FluxOR thallium flux, dofetilide IC70 present; activation (rescue from dofetilide block), less the hit threshold, % at 10 µM; 0.51% of 310,000 active; AID 1511;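 active means activation above the mean of controls blocked by dofetilide plus 5 SD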;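 further: thallium influx through hERG after potassium depolarization seen as dye fluorescence rise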
# KCNK3 block = human KCNK3 channel inhibition, primary screen. B-score at 10 µM. 0.84% of 340,000 active. CHO-KCNK3 thallium flux, FluxOR fluorescence; active compounds read low. O14649;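 active means B-score under library mean minus 4 SD, starting fluorescence ratio at most library mean plus 5 SD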;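 further: more negative B-score means stronger inhibition of thallium flux through KCNK3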
# Target sequence (O14649 whole entry, looked up): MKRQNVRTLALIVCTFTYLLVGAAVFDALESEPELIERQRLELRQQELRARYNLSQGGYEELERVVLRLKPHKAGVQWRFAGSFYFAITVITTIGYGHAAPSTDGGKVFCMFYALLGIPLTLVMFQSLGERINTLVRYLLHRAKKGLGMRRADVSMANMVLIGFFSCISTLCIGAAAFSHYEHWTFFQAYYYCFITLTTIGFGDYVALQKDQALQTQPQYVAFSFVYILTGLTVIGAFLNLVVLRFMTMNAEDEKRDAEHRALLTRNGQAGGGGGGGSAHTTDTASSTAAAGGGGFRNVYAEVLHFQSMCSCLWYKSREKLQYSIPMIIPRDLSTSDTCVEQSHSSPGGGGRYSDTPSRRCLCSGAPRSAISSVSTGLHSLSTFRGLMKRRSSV
# Kir21 block = blocks the mouse Kir2.1 inward-rectifier potassium channel. P35561. HEK293-Kir2.1, FluxOR thallium flux fluorescence; active compounds read low. B-score at 10 µM. 0.85% of 310,000 active. AID 1672;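 active means fluorescence ratio B-score at or below minus 3 SD of library scores, with starting-brightness B-score within 2 SD, cut at about -4.2 in these data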;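 further: channel flux triggered by added potassium and thallium sulfate stimulus; B-score of peak minus minimum fluorescence over baseline after thallium stimulus; more negative B-score means stronger Kir2.1 block with less thallium influx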
# KCNK9 block conf = confirmation of human KCNK9 potassium channel inhibitors; shares compounds with KCNK9 inh; HEK293 KCNK9 cells, FluxOR thallium flux fluorescence; 43% of 4,900 active; inhibition, % at 10 µM;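 active means thallium signal inhibited by more than 5 SD of the compound-free buffer control wells, on both duplicate plates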;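 further: 0% = assay buffer control wells without compound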
# Kir2-1 spec = mouse Kir2.1 off-target activity of KCNK9 modulators. shares compounds with KCNK9 inh. Kir2.1 cells, FluxOR thallium flux fluorescence. inhibition, % at 10 µM. 4% of 4,900 active;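 active means thallium signal drop more than 5 SD beyond the mean of the no-compound control wells, seen in both duplicate plates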;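 further: signal is fluorescence rise after thallium addition divided by baseline fluorescence; plate controls were assay buffer only for no effect and full block by chlorpromazine control for full effect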
# HEK293 Tl ctr = second counter-screen for KCNK9 modulators: effect in non-induced cells | shares compounds with KCNK9 inh | 40% of 4,900 active | inhibition, % at 10 µM | non-induced KCNK9-HEK293, FluxOR thallium flux | AID 492997;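 active means thallium signal drop beyond 5 SD of the untreated control mean, on both duplicate plates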;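 further: plate controls were buffer only IC0 wells for no effect and SID17386958 at its maximal inhibitory level for full effect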
# The depositor's hits bear a star; i = inactive; / = not tested or not shown.
SMILES,KCNQ1 inh,KCNK9 inh,KCNQ1 act,hERG protect,KCNK3 block,Kir21 block,KCNK9 block conf,Kir2-1 spec,HEK293 Tl ctr
CCN(CC)S(=O)(=O)c1cccc(-c2nnc(SCCCC(=O)c3ccccc3)o2)c1,i,i,i,-19,i,-0.96,i,i,i
COc1ccc(C(=O)C2CCCN(Cc3cccn3-c3nccs3)C2)cc1F (stereo not drawn),i,i,i,-21,i,-1.4,i,i,i
Cc1cc(C(=O)N2CCCC(N3CCN(c4cccc(C(F)(F)F)c4)CC3)C2)nn1C (stereo not drawn),i,i,i,-7,i,0.07,i,i,i
Cc1sc(N2CCN(S(=O)(=O)c3ccc4c(c3)NC(=O)CO4)CC2)nc1-c1ccccc1,i,i,i,-7,i,1,/,/,/
CCOc1ccccc1N1CCN(C(=O)c2ccc3c(c2)OCO3)CC1,i,i,i,-7,i,-0.16,/,/,/
Cc1cc(C)c(-c2cc(C(=O)Nc3cc(C)ccc3C)[nH]n2)c(O)c1,i,i,i,-3,i,-0.65,/,/,/
CC(C)c1ccc(OC(=O)c2cccc(S(=O)(=O)N3CCN(C)CC3)c2)cc1,i,i,i,-15,i,-0.65,i,i,i
Cc1cc(NC(=O)CSc2nnc(-c3cccnc3)n2Cc2ccccc2)no1,i,i,i,-9,i,-1.1,/,/,/
CC(=O)Nc1ccc(Nc2cc(C)nc3c(-c4ccccc4)c(C)nn23)cc1,i,i,i,-6,i,2.5,/,/,/
CCOC(=O)CCNC(=O)Nc1cc2nc(C)n(Cc3cccc(Cl)c3)c2nc1C,i,i,i,-6,i,-0.06,/,/,/
CC1CCCC(C)N1C(=O)COC(=O)c1cc(Br)ccc1Cl (stereo not drawn),i,i,i,-5,i,0,i,i,i
COC(=O)[C@]1(C)N[C@H](CN(C)C(=O)c2ccc(C(C)(C)C)cc2)[C@@H]2C(=O)N(Cc3ccccc3)C(=O)[C@@H]21,/,/,/,/,i,/,/,/,/
CCN(c1ccccc1)S(=O)(=O)c1cc([N+](=O)[O-])ccc1N,i,-11*,i,-8,i,-7*,41%*,31%*,33%*
COc1ccc2c(c1)C(SCC(=O)NCCc1ccccc1)CC(C)(C)O2 (stereo not drawn),i,i,i,-9,i,-3.4,i,i,i
COc1ccc(CN2CCN(C(c3ccc(F)cc3)c3ccc(F)cc3)CC2)c(OC)c1OC,i,i,i,-27,i,-0.16,i,i,i
COc1ccc(OCc2cc(C(=O)N(C)C(C)c3ccon3)no2)c(Cl)c1 (stereo not drawn),i,i,i,-11,i,-2.8,/,/,/
CC(C)c1ccc(OCC(=O)N2CCc3ccccc3C2)cc1,i,i,i,-4,i,2.4,i,i,i
CC(C)Oc1ccc(C(=O)/C(=C\c2cccs2)c2nc3ccccc3o2)cc1,i,i,i,-12,i,0.81,i,i,i
CCN(C(=O)c1ccc2c(Cl)c3c(nc2c1)CCC3)c1ccc(C)c(C)c1,i,i,i,-16,i,0.52,i,i,i
COc1cccc(C(=O)NCC(c2ccco2)N2CCc3ccccc3C2)c1 (stereo not drawn),i,-10*,i,-6,i,0.14,38%*,i,i
CSc1ccc(C(=O)C2CCCN(C(=O)c3csc(C(C)=O)c3)C2)cc1 (stereo not drawn),i,i,i,-9,i,-0.07,/,/,/
Cc1ccc(SCC(=O)Nc2nnc(C(C)(C)C)s2)cc1,i,i,i,-7,i,2.1,/,/,/
S=C(NCCCc1ccccc1)Nc1ccccc1,i,i,i,-5,i,-1.6,/,/,/
Nc1ccc(C(=O)C(=O)c2ccccc2)cc1,i,i,i,-6,i,-1.1,/,/,/
NC(=O)COC(=O)c1ccc(Cl)c(S(=O)(=O)N(Cc2ccccc2)c2ccc(Cl)cc2)c1,i,i,i,-8,i,0.24,/,/,/
SMILES,KCNQ1 inh,KCNK9 inh,KCNQ1 act,hERG protect,KCNK3 block,Kir21 block,KCNK9 block conf,Kir2-1 spec,HEK293 Tl ctr
CN(C(=O)COC(=O)C1COc2ccccc2O1)c1c(N)n(Cc2ccccc2)c(=O)[nH]c1=O (stereo not drawn),i,i,i,-17,i,-0.97,/,/,/
CCOc1cc(N2CCOCC2)c(OCC)cc1NC(=O)c1ccc(OCc2c(C)noc2C)c(OC)c1,i,i,i,-4,i,1.9,/,/,/
O=C(c1ccc2nc(Cc3cccc(Cl)c3)oc2c1)N1CCC[C@H]1CO,i,i,i,-5,i,0.88,/,/,/
Cc1ccc2c(c1)N(C(=O)CCC(=O)Nc1ccccc1Br)CC(C)O2 (stereo not drawn),i,i,i,-8,i,-0.03,i,i,i
O=C(NCc1ccco1)c1cc(NS(=O)(=O)c2cccc([N+](=O)[O-])c2)ccc1O,i,i,i,-11,i,0.44,i,i,i
CCOC(=O)C1=C(C)NC(=S)NC1/C=C/c1ccccc1 (stereo not drawn),i,i,i,-8,i,-0.23,/,/,/
CCOC(=O)c1oc2ccc3c(c2c1C)C(=O)CC1(CCN(C(=O)OCC)CC1)O3,i,i,i,-3,i,-2.4,/,/,/
CCCOc1ccc(Cc2c(Cl)nc(SC)nc2OC)cc1,i,i,i,-5,i,-1.6,i,i,i
CN(C1CCCCC1)S(=O)(=O)c1cccc(C(=O)OCC(=O)NC2CCCc3ccccc32)c1 (stereo not drawn),i,-9.5*,i,-4,i,1.3,56%*,i,i
CCOC(=O)c1c(NC(=O)CSc2nnc(-c3ccc(Cl)cc3)o2)sc2c1CCC2,i,i,i,-11,i,-1.1,i,i,i
Cc1cc(S(=O)(=O)N2CCCCCC2)c(Cl)cc1Cl,i,i,i,-14,i,0.99,i,i,i
Cn1nc(C(F)(F)F)c(C(=O)Nc2ccc(F)cc2F)c1Sc1ccc(Cl)cc1,i,i,i,-4,i,-1.7,/,/,/
O=C1c2cccc(OCc3ccc(F)cc3)c2CCN1Cc1ccccc1,i,-11*,i,-8,i,-0.71,70%*,i,48%*
